The target in assay [1] is Aldo-keto reductase family 1 member B1 (Rattus norvegicus, UniProt P07943). Put plainly: Inhibition of aldose reductase in Fischer-344 rat lens homogenate by spectrometric analysis.
Assay [2] deals with T1, Aldo-keto reductase family 1 member A1 (Rattus norvegicus) (UniProt P51635).
T1 sequence (whole entry): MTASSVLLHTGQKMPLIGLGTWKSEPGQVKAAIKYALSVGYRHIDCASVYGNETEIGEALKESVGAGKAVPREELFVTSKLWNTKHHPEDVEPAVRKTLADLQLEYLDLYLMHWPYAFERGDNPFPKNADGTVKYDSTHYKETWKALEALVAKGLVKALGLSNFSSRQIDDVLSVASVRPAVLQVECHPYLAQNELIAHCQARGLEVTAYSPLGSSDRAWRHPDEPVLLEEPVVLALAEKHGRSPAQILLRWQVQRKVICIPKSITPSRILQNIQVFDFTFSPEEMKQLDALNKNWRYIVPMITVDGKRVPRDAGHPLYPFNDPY
Put plainly: Inhibition of rat kidney aldehyde reductase at 0.1 mM after 20 mins by spectrometric analysis.

Assay [3] deals with Aldo-keto reductase family 1 member B1 (Rattus norvegicus) (UniProt P07943). Put plainly: Inhibition of aldose reductase in Fischer-344 rat lens homogenate at 0.1 mM by spectrometric analysis.
A short description of assay [4]: Antioxidant activity against AAPH-induced lipid peroxidation in unilamellar DOPC liposomes after 80 mins by thiocyanate reagent method. Type of assay: functional. The procedure, abridged: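 DOPC unilamellar liposomes (final 0.8 mM, phosphate buffer 20 mM pH 7.4) incubated with test compound (10–300 µM range stated) and AAPH (final 10 mM) at 50 °C for 80 min. Aliquots extracted with ice-cold CHCl3/MeOH (2:1) containing BHT. Lipid hydroperoxide determined by thiocyanate method, absorbance at 500 nm, quantified against cumene hydroperoxide calibration curve. Triplicate.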

Assay [5] relates to Radical scavenging activity. Nature of the assay: Antioxidant activity assessed as DPPH radical scavenging activity at 0.2 mM. Type of assay: functional. An outline of the steps: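 Compounds in absolute ethanol added to an equal volume of ethanolic DPPH to give final 0.2–0.0125 mM compound and 0.2 mM DPPH. Continual absorbance decrease at 517 nm followed. Trolox reference. Triplicate.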
(In general: DPPH is a stable violet radical that fades when it is reduced.)

One may read the IC50 as the point on the concentration scale where inhibition reaches its midpoint. The low end stands for greater potency, the high end for weaker potency. The inhibition is the change of the read-out against control, counted positive when it falls. Take `O=C(O)CCn1ccc(C(=O)c2ccccc2)c1`: in assay [1], the IC50 was 9.7 µM. For the same compound, in assay [2], the inhibition worked out at 20%.

In the case of `O=C(c1ccccc1)c1ccn(CCc2nn[nH]n2)c1`, the inhibition in assay [3] was 6%; in assay [2], 41%.

`Cc1c(C)c2c(c(C)c1O)CCC(C)(C(=O)O)O2` (stereo not drawn) [TROLOX] registered an IC50 in assay [4] of 93.5 µM. In addition, in assay [5], the Activity was 98%.

Regarding `O=C(c1ccccc1)c1cccn1-c1nn[nH]n1`, the IC50 in assay [1] is 20 µM; in assay [4] it was greater than 300 µM. In assay [2], this compound registered an inhibition of 18%. Moreover, the Activity in assay [5] turned out to be 10%.

Turning to `O=C(c1ccccc1)c1ccn(-c2nn[nH]n2)c1`, the concentration for half-maximal inhibition (IC50) is 18 µM in assay [1] and greater than 300 µM in assay [4]. Besides, the inhibition in assay [2] came out at 18%. Also, in assay [5], the Activity is 10%.

In the case of `O=C(c1ccccc1)c1ccn(CCCc2nn[nH]n2)c1`, the inhibition in assay [3] worked out at 41%; in assay [2] it was 35%.

As for `O=C(c1ccccc1)c1ccn(Cc2nn[nH]n2)c1`, the results for the inhibition in assay [3] and in assay [2] were 40% and 23%, respectively.

With `O=C(O)Cn1ccc(C(=O)c2ccccc2)c1`, in assay [4], the half-maximal inhibitory concentration (IC50) is greater than 300 µM. Besides, in assay [2], the inhibition came out at 34%. The Activity in assay [5] was 10%.

`O=C(O)CCCn1ccc(C(=O)c2ccccc2)c1` had an IC50 in assay [1] of 6.04 µM. For the same compound, in assay [2], the inhibition amounted to 22%.
